Measured values: ChEMBL document CHEMBL1155638, “Anti-AIDS agents 38. Anti-HIV activity of 3-O-acyl ursolic acid derivatives” (J Nat Prod, 2000)

Key:
[1] = system: Human immunodeficiency virus 1; assay: Antiviral activity against HIV1 replication in human H9 cells; settings: for Activity: human, h9; for EC50: Homo sapiens, H9
H9 (human) = assay: Cytotoxicity against human H9 cells assessed as growth inhibition after 4 days
[2] = Therapeutic index, IC50 for human T-lymphoid H9 cells to EC50 for HIV1 3B isolate; assay type: cell-based; settings: read-out: Ratio IC50/EC50
Outline: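 Ratio of IC50 (Coulter count, mock-infected H9 cells, 4 days) to EC50 (p24 ELISA, HIV-1 IIIB-infected H9 cells, 4 days), both determined in parallel within the same assay.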

Activity [1] | EC50 [1] [µM] | SMILES | IC50 (H9 (human); H9, 96 h) [µM] | IC50 (H9 (human); h9) [µM] | selectivity ratio [2]
Not Active | – | C[C@H]1[C@H](C)CC[C@]2(C(=O)O)CC[C@]3(C)C(=CC[C@@H]4[C@@]5(C)CC[C@H](OC(=O)C(C)(C)CC(=O)O)C(C)(C)[C@@H]5CC[C@]43C)[C@H]12 | 30.7 | – | –
– | – | C[C@H]1[C@H](C)CC[C@]2(C(=O)O)CC[C@]3(C)C(=CC[C@@H]4[C@@]5(C)CC[C@H](O)C(C)(C)[C@@H]5CC[C@]43C)[C@H]12 | – | 1.8 | –
– | 0.31 | C[C@H]1[C@H](C)CC[C@]2(C(=O)O)CC[C@]3(C)C(=CC[C@@H]4[C@@]5(C)CC[C@H](OC(=O)COCC(=O)O)C(C)(C)[C@@H]5CC[C@]43C)[C@H]12 | 48.2 | – | 156
– | < 0.00035 | C=C(C)[C@@H]1CC[C@]2(C(=O)O)CC[C@]3(C)[C@H](CC[C@@H]4[C@@]5(C)CC[C@H](OC(=O)CC(C)(C)C(=O)O)C(C)(C)[C@@H]5CC[C@]43C)[C@@H]12 [BEVIRIMAT] | 7 | – | > 20000
– | – | CC1(C)CC[C@]2(C(=O)O)CC[C@]3(C)C(=CC[C@@H]4[C@@]5(C)CC[C@H](OC(=O)CC(C)(C)C(=O)O)C(C)(C)[C@@H]5CC[C@]43C)[C@@H]2C1 | – | – | 22300
– | 3 | C[C@@H]1CC[C@]2(C(=O)O)CC[C@]3(C)C(=CC[C@@H]4[C@@]5(C)CC[C@H](O)C(C)(C)[C@@H]5CC[C@]43C)[C@@H]2[C@]1(C)O [POMOLIC ACID] | – | – | 16.3
– | 6.4 | C[C@H]1[C@H](C)CC[C@]2(C(=O)O)CC[C@]3(C)C(=CC[C@@H]4[C@@]5(C)CC[C@H](OC(=O)CCCC(=O)O)C(C)(C)[C@@H]5CC[C@]43C)[C@H]12 | 30.7 | – | 4.8
– | – | C=C(C)[C@@H]1CC[C@]2(C(=O)O)CC[C@]3(C)[C@H](CC[C@@H]4[C@@]5(C)CC[C@H](O)C(C)(C)[C@@H]5CC[C@]43C)[C@@H]12 [BETULINIC ACID] | 12.9 | – | 9.2
– | – | CC1(C)CC[C@]2(C(=O)O)CC[C@]3(C)C(=CC[C@@H]4[C@@]5(C)CC[C@H](O)C(C)(C)[C@@H]5CC[C@]43C)[C@@H]2C1 [OLEANOLIC_ACID] | – | – | 12.9
Not Active | – | C[C@H]1[C@H](C)CC[C@]2(C(=O)O)CC[C@]3(C)C(=CC[C@@H]4[C@@]5(C)CC[C@H](OC(=O)CC(C)(C)C)C(C)(C)[C@@H]5CC[C@]43C)[C@H]12 | > 18 | – | –
Not Active | – | CC(C)CC(=O)O[C@H]1CC[C@]2(C)[C@H]3CC=C4[C@@H]5[C@@H](C)[C@H](C)CC[C@]5(C(=O)O)CC[C@@]4(C)[C@]3(C)CC[C@H]2C1(C)C | > 18.5 | – | –
– | 15.3 | C[C@H]1[C@H](C)CC[C@]2(C(=O)O)CC[C@]3(C)C(=CC[C@@H]4[C@@]5(C)CC[C@H](OC(=O)CCC(=O)O)C(C)(C)[C@@H]5CC[C@]43C)[C@H]12 | 44.9 | – | 2.9
– | 2.1 | C[C@H]1[C@H](C)CC[C@]2(C(=O)O)CC[C@]3(C)C(=CC[C@@H]4[C@@]5(C)CC[C@H](OC(=O)CC(C)(C)C(=O)O)C(C)(C)[C@@H]5CC[C@]43C)[C@H]12 | 49.5 | – | 23.6
Not Active | – | C[C@H]1[C@H](C)CC[C@]2(C(=O)O)CC[C@]3(C)C(=CC[C@@H]4[C@@]5(C)CC[C@H](OC(=O)CC(C)(C)CC(=O)O)C(C)(C)[C@@H]5CC[C@]43C)[C@H]12 | 7 | – | –
